# aDG glyco up: increases alpha dystroglycan glycosylation. Pro5-aDG cells, alpha-DG glycosylation AlphaScreen (IIH6); 0% Pro5, 100% B10-LARGE cell signal. activation, % at 10 µM. 360,000 compounds, 0.22% hits;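 active means activation of at least 8% versus controls, or a plate z-score of at least 8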;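 further: Pro5 are CHO cells carrying HIG-tagged alpha-DG that lacks glycosylation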
# TPT1 inhibitor: inhibitors of Candida albicans tRNA 2'-phosphotransferase TPT1; recombinant caTPT1, FP RNA substrate dephosphorylation; inhibition, % at 5 µM; 300,000 compounds, 0.81% hits;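 active means inhibition above the mean of all tested compounds plus 3 SD, set per screening campaign, cut at about 24% in these data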;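 further: plate controls were DMSO alone for no effect and ferristatin control at 100 nM for full effect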
# Rpn11 inh: blocks the human proteasome subunit Rpn11 | human 26S proteasome, Ub4-pepOG fluorescence polarization; 20S core pre-blocked with epoxomicin | inhibition, % at 20 µM | 360,000 compounds, 0.59% hits | AID 588493;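 active means inhibition at 20 µM, scaled to each plate's controls, above about 33%, limit read from the data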
# CSN deneddyl inh: blocks human CSN-mediated cullin deneddylation; inhibition, % at 12.5 µM; Purified CSN, SCF-Nedd8-OG deneddylation, fluorescence polarization; 360,000 compounds, 0.38% hits;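 active means pattern-corrected inhibition above about 35%, with an unprinted fluorescence ratio check between 0.5 and 1.5, limit read from the data, passing the limit was not always enough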;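 further: 0% = enzyme with substrate and 100% = substrate without enzyme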
# Target sequence (Q92905 whole entry, looked up, one chain of several): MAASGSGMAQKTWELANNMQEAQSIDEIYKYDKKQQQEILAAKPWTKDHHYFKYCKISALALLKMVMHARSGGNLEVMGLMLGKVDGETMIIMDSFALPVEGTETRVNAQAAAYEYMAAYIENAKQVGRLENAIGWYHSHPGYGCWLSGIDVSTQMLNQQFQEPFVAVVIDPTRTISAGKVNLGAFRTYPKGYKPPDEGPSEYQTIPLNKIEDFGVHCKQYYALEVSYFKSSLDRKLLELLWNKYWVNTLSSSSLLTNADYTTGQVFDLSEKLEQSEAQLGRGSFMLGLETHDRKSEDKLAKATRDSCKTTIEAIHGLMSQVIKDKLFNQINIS
#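 Assay system: purified human Csn5 enzyme expressed in HEK293T cells; Input: 0.24 nM Csn5 enzyme, final concentration; Reagent: 10 nM SCFSkp2-Nedd8OG; Compound dosing: 12.5 µM single point; Times: reaction 90 min, room temperature; Technique: fluorescence polarization readout.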
# HNF4A DNA FP: change in binding of human HNF4 alpha to DNA; P41235; HNF4a-FITC DNA binding, fluorescence polarization, 1 h; activity change, % at 10 µM; 360,000 compounds, 0.3% hits; in the data active means activity change above about 30%, passing the limit was not always enough
# Xi reactivation: activators of X-chromosome reactivation in mouse fibroblasts; XiGFP mouse fibroblasts, % GFP-positive cells imaging, 3 d; cells co-treated with 5-aza-dC sensitizer; scaled so ellipticine positive control = 100%; activation, % at 7.58 µM; 360,000 compounds, 0.055% hits; AID 743238;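 active means mean normalized replicate activation at least 10% and every replicate at or above 10%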;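 further: 0% = median of on-plate neutral control wells and 100% = ellipticine 6 µM median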
#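 System: 68-5-11 XiGFP fibroblast line | Buffer or medium: DMEM containing 5-aza-dC | Compound: Single point | Times: Compounds 3 days, fix/stain 15 min at room temperature | Benchmarks: Positive control ellipticine, 6 µM final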
# caTPT1 confirm: confirmation of Candida albicans TPT1 inhibitors; recombinant caTPT1, fluorescence polarization, RNase T1 coupled; 2,400 compounds, 74% hits; inhibition, % at 5 µM; shares compounds with TPT1 inhibitor;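 active means inhibition above the primary screen limit, the mean inhibition of all tested compounds plus 3 SD, cut at about 25% in these data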
# RNase T1 inh: counter-screen for TPT1 inhibitors: inhibitors of Aspergillus oryzae RNase T1; RNase T1 cleavage, fluorescence polarization, 1536-well; shares compounds with TPT1 inhibitor; 2,400 compounds, 83% hits; inhibition, % at 5 µM;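 active means inhibition above the solvent-only control well mean plus 3 SD, limit set per screening run, cut at about 23% in these data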;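 further: plate controls were DMSO wells with enzyme for no effect and wells without RNase T1 for full effect; inhibitors block cleavage so intact labeled substrate keeps polarization high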
# Target sequence (P00651 whole entry, looked up): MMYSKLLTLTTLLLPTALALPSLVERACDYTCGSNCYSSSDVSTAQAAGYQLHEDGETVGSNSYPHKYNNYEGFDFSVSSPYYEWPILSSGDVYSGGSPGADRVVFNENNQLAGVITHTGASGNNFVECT
# * marks the source's active call; other numbers are inactive results; · = not tested or not shown. In the library only some 1.3% were active in any assay of this set; here they are far more common.
SMILES,aDG glyco up,TPT1 inhibitor,Rpn11 inh,CSN deneddyl inh,HNF4A DNA FP,Xi reactivation,caTPT1 confirm,RNase T1 inh
COC(=O)c1c(NC(=O)c2ccc(N(C)S(=O)(=O)c3ccc(C)cc3)cc2)sc2c1CCCC2,0,-1,-4,4,-3,0,·,·
CCOc1cc2c(C#N)c(N3CCCCC3)nc(N)c2c(N)n1,0,50*,·,19,31,·,49*,58*
O=C(C[C@H]1CC[C@H](NS(=O)(=O)c2ccccc2)[C@@H](CO)O1)N1CCC(Cc2ccccc2)CC1,·,·,·,·,·,0,·,·
CC=Cc1ccc2n(c1=O)C[C@@H]1[C@@H](CO)[C@H](C(=O)N3CCCCC3)N(Cc3ccccc3OC)[C@H]21 (mixture of isomers),·,·,·,·,·,0,·,·
Cn1c(=O)c2c(nc(CN3CCN(c4ccc(F)cc4)CC3)n2CCN2CCOCC2)n(C)c1=O,0,-3,0,2,75*,0,·,·
COc1ccc(N=C2S/C(=C\c3ccc(N4CCOCC4)o3)C(=O)N2CCc2c[nH]c3ccccc23)cc1,-1,131*,·,122,132,·,141*,136*
COc1ccc(C[C@@H]2CCn3cc(nn3)COC[C@@H](CC(C)C)NC2=O)cc1,·,·,·,·,·,0,·,·
O=C1/C(=C\c2ccc(-c3ccccc3Cl)o2)SC(=S)N1CC1CCCO1 (stereo unspecified),0,27*,0,7,-9,·,48*,61*
Cc1nc(NN)nc(NCc2ccccc2)n1,0,2,-1,5,-3,0,·,·
CCN(CC)CC(=O)Nc1nc(-c2ccc(Cl)cc2)cs1,0,41*,-2,1,3,·,0,4
NNC(=O)c1oc2nc(-c3ccccc3)cc(-c3ccccc3)c2c1N,0,-1,9,3,5,0,·,·
Oc1ccc2ccccc2c1-c1sc(Nc2ccccc2)n[n+]1-c1ccc(F)cc1,0,29*,-31,-72,-68,0,-12,3
COc1ccc(Br)cc1S(=O)(=O)N(CC(=O)N1CCOCC1)c1ccccc1,0,43*,9,3,-2,·,6,10
C[C@H](CO)N1C[C@H](C)[C@@H](CN(C)S(=O)(=O)c2cn(C)cn2)Oc2c(NC(=O)CCC(F)(F)F)cccc2C1=O,·,·,·,·,·,-1,·,·
CC(CCC(=O)NN)C1CCC2C3CCC4CC(O)CCC4(C)C3CCC12C (stereo unspecified),0,·,14,13,3,0,·,·
CC(=O)NC/C(C)=N\Nc1ccc([N+](=O)[O-])cc1,0,32*,36,13,10,0,43*,55*
CN1CCc2c(sc3nc(SCC(N)=O)n(-c4ccc(Cl)cc4)c(=O)c23)C1,0,86*,81*,21,43*,0,64*,78*
CCCCCCc1cc2cc(-c3nnc(-c4ccccc4O)o3)c(=O)oc2cc1O,0,121*,·,-73,-98,·,114*,113*
O=C(CN1C(=O)c2ccccc2C1=O)OCCOCCN=C1NS(=O)(=O)c2ccccc21,0,-1,2,-7,-3,0,·,·
COc1ccc(CN(C)C[C@@H]2Oc3ccc(NC(=O)Nc4ccc(F)cc4)cc3CC(=O)N([C@H](C)CO)C[C@@H]2C)cc1,·,·,·,·,·,0,·,·
N#C/C(=C\c1cccs1)c1nc2ccccc2[nH]1,0,8,-1,-8,4,0,·,·
CCN(CC)c1ccc2c(c1)oc(=O)c1c(Cl)cc(=O)oc12,0,25*,-14,-31,-23,·,37*,50*
CC(C)Oc1ccc(C2C(C#N)=C(N)Oc3c2oc(CO)cc3=O)cc1 (stereo unspecified),0,36*,0,1,2,0,5,6
